Variants at the floor of the assay were thinned out.
B1: tRNA (parent)
chain: GUUCCGUUGGCGUAAUGGUAACGCGUCUCCCUCCUAAGGAGAAGACUGCGGGUUCGAGUCCCGUACGGAACG

Variants of: B1
Test: yeast fitness relative to wild type (ratio to wild type); higher = fitter; tRNA-Arg(CCU), competitive growth, 37 C, YPD
In short: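 The tRNA-Arg(CCU) gene variants were made by chemical synthesis with a 3% per-site mutation rate at 69 sites and inserted at the native genomic locus of Saccharomyces cerevisiae. After pooling, the strains were competed in YPD at 37°C for 24 hours in six parallel replicates. Gene amplicons from the start population and each end population were read by 100-nucleotide paired-end sequencing, and Darwinian fitness relative to wild type was taken from genotype frequency changes. Genotypes needed ≥ 100 starting reads, and estimates < 0.5 were set to 0.5.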

Variant | yeast fitness
C31G G38U | 0.804
C31G G41A A43C G51C | 0.562
C31G G41A A65C | ≤ 0.5
C31G G41A G52C A65U G67C | ≤ 0.5
C31G G41A G52C C60U C62G | 0.53
C31G G41A G52C C60U C62G C66G | 0.539
C31G G41A G63U | 0.609
C31G G41A U47C G52C C60U C62G C66G | ≤ 0.5
C31G G44A G51C A65G | 0.537
C31G G44A U47A G51C C66U | ≤ 0.5
C31G G44C | 0.931
C31G G44C A69C A70C | 0.528
C31G G44C G67C | ≤ 0.5
C31G G44C U53C A65U A70G | ≤ 0.5
C31G G48A C55A C62A | ≤ 0.5
C31G G48C | 0.811
C31G G50C G58C | 0.571
C31G G51A | 0.749
C31G G51A A57G G68C | ≤ 0.5
C31G G51A C55G G68C | 0.56
C31G G51A G68C | 0.545
C31G G51C A70G | ≤ 0.5
C31G G51C A70U | 0.561
C31G G56A | 0.98

Variant | yeast fitness
C31G G56U | 0.723
C31G G58C | 0.88
C31G G58C C62U | 0.838
C31G G63A | 0.848
C31G G63A C66U | 0.64
C31G G67C A69U | ≤ 0.5
C31G G67U | 0.655
C31G G68A | 0.802
C31G G68C | 0.684
C31G U32A C60G | ≤ 0.5
C31G U32C | 0.754
C31G U32G A37U A65U | ≤ 0.5
C31G U35C | 0.823
C31G U35C C66U | 0.558
C31G U47C | 0.952
C31G U47G | 0.667
C31G U47G U53G C61U G68A | ≤ 0.5
C31G U53C U54G | ≤ 0.5
C31G U54A | 0.655
C31G U54C C55G U64C | ≤ 0.5
C31G U59A | 0.779
C31G U59A A65U C66A | ≤ 0.5
C31U A36C | 0.842
C31U A36C G41A | ≤ 0.5

Variant | yeast fitness
C31U A36C U53C | 0.569
C31U A37G G68C | ≤ 0.5
C31U A37G U47C G63A | ≤ 0.5
C31U A37U A69U | 0.677
C31U A37U A70U | 0.558
C31U A37U C66U | 0.542
C31U A37U U54A | 0.514
C31U A40C C49U G52A | ≤ 0.5
C31U A40C C55G G68A A69U | 0.581
C31U A40G G48A A70U | 0.533
C31U A40G G48C | 0.559
C31U A40U A45U | 0.618
C31U A42C | 1.17
C31U A42C U47G G52C A57U | ≤ 0.5
C31U A42C U54A | ≤ 0.5
C31U A42G C62U A69C | 0.542
C31U A42G G58A | 0.716
C31U A42G G63C C66U | ≤ 0.5
C31U A42U A43U C60U A69U | 0.51
C31U A42U C62A | 0.615
C31U A43G | 1.06
C31U A45C | 1.25
C31U A45U | 1.12
C31U A57C | 0.574

Variant | yeast fitness
C31U A57C C66U | 0.663
C31U A65C | 0.926
C31U A69C | 1.04
C31U A70U | 1.04
C31U C33A A43U G48A U53A | ≤ 0.5
C31U C33A G50A G68U | 0.596
C31U C33G | 0.785
C31U C33G G50C | 0.508
C31U C33U | 0.723
C31U C33U A37C | ≤ 0.5
C31U C33U A37G A57C | ≤ 0.5
C31U C33U A40U A45G | 0.575
C31U C33U A42C | 0.562
C31U C33U C34G A40C A69C | ≤ 0.5
C31U C33U C34G A40C G63A | ≤ 0.5
C31U C34G C49U G52A | 0.725
C31U C34G C49U G52A A69U | ≤ 0.5
C31U C34G C62U A70G | ≤ 0.5
C31U C34G G50A | ≤ 0.5
C31U C34G G67A | 0.539
C31U C34U G38A C46U | 0.524
C31U C34U G50A G52A A57G G67C | ≤ 0.5
C31U C46A | 1.01
C31U C46A A65U A69U | 0.58

Variant | yeast fitness
C31U C46A A70C | 0.771
C31U C46A G58C A69U | 0.543
C31U C46G | 0.972
C31U C46G G63A | 0.606
C31U C46U C49U | 0.905
C31U C49A | 0.783
C31U C49G | 0.914
C31U C49U A69U | 0.889
C31U C49U U64A | 0.685
C31U C55A | 0.749
C31U C55G A70C | 0.535
C31U C55U C61A G67A | ≤ 0.5
C31U C60G A70G | 0.675
C31U C60U | 0.841
C31U C60U C61G | ≤ 0.5
C31U C60U U64C | 0.695
C31U C61U G68C | ≤ 0.5
C31U C62G G68C | 0.507
C31U C66A | 0.774
C31U G38C | 0.845
C31U G38C G51C C55U | ≤ 0.5
C31U G38C G52C | ≤ 0.5
C31U G38C G63A G68C A69G | 0.673
C31U G39A A45C | 0.677

Variant | yeast fitness
C31U G39A G44A C61U | ≤ 0.5
C31U G39C A40U | 0.838
C31U G39C G52C | ≤ 0.5
C31U G39C G58A | 0.552
C31U G41A A69U | 0.808
C31U G41C | 0.796
C31U G41C A43C | 0.722
C31U G41C C61U | 0.574
C31U G44A A45U | 0.893
C31U G44C A65C | 0.594
C31U G44C C60U | 0.689
C31U G48A | 0.949
C31U G48A A69U | 0.757
C31U G48A C61A | 0.532
C31U G48A C61U A65C | ≤ 0.5
C31U G48C | 1
C31U G48C C55A C60G A69G | ≤ 0.5
C31U G48C C66U | 0.741
C31U G48C G67C | 0.649
C31U G50A | 0.904
C31U G50A A70U | 0.677
C31U G50A G67A | 0.63
C31U G52C A65U | ≤ 0.5
C31U G52C C60A | 0.632

Variant | yeast fitness
C31U G52C U54A C66U | ≤ 0.5
C31U G56A | 1.04
C31U G56A G63C | ≤ 0.5
C31U G58A A65C | 0.65
C31U G58C C61A A69U | 0.505
C31U G58C U59G C61G | ≤ 0.5
C31U G63C | 0.766
C31U G67C | 0.902
C31U G67U A69G | 0.747
C31U G68A | 0.883
C31U G68C | 0.68
C31U U32C C33U | 0.667
C31U U32C C34A C55U | ≤ 0.5
C31U U35A G51C | ≤ 0.5
C31U U35C U53C | ≤ 0.5
C31U U47A G51U | ≤ 0.5
C31U U47A G51U C62U | ≤ 0.5
C31U U47C A65G A69U | ≤ 0.5
C31U U47C G63A | 0.687
C31U U47G | 0.526
C31U U47G G56C | ≤ 0.5
C31U U53A | 0.656
C31U U53A U59A | ≤ 0.5
